Screening results deposited in PubChem by Sanford-Burnham Center for Chemical Genomics.
LMPTP block = LMPTP (human) inhibition. AID 651560. P24666. recombinant LMPTP-A, OMFP fluorogenic substrate, fluorescence intensity. inhibition, % at 20 µM. actives 0.22% (n = 360,000);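 active = compounds that cut the enzyme signal by at least half of the control window in the single-dose screen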;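 note: plate controls were DMSO wells with enzyme plus substrate for no effect and substrate without enzyme for full effect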
Target sequence (P24666 whole entry, looked up): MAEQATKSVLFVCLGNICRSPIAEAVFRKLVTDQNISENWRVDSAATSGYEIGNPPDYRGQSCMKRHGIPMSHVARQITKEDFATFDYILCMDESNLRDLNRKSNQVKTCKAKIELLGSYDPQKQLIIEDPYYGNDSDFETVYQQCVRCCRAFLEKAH
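Test system: LMPTP-A phosphatase enzyme. Amount: LMPTP-A at 0.625 nM final in the reaction. Reagent: OMFP substrate, 400 µM final. Times: 50 min at room temperature. Signal: endpoint fluorescence intensity from OMFP dephosphorylation. Read-out basis: % inhibition. Benchmarks: no-enzyme and uninhibited controls.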
Scp-1 inhibitor = inhibitors of human Scp-1 phosphatase | Q9GZU7 | Recombinant Scp1, phosphopeptide, malachite green phosphate absorbance | inhibition, % at 20 µM | actives 0.88% (n = 340,000);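 active = inhibition above about 50% at 20 µM, limit read from the data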;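 note: plate controls were DMSO wells with enzyme for no effect and wells lacking enzyme for full effect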
Target sequence (Q9GZU7 76-261 limits assumed): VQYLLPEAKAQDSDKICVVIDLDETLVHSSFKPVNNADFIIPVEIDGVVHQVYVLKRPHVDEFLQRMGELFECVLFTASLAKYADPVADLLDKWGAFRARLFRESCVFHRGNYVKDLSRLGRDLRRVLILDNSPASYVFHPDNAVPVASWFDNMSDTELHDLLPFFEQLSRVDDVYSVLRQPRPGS
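Test system: SCP-1 phosphatase catalytic domain, residues 76-261 | Compound dosing: One concentration, 20 µM, with 1.0% DMSO | Schedule: 45 min room-temperature reaction, 5 min colour, 30 min stabiliser | Detection: Absorbance at 630 nm | Read-out basis: % inhibition of SCP-1 phosphate liberation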
SUMO1 PPI mod = SUMO1-SIM interaction modulation | P63165 | SUMO1 binding to a labelled peptide, TR-FRET, 1 h | inhibition, % at 20 µM | actives 0.33% (n = 360,000); in the data active = inhibition above about 37%
Target sequence (P63165 whole entry, looked up): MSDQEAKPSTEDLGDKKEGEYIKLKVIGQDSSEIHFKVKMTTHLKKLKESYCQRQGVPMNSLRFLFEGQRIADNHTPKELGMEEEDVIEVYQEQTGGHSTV
HKDC1 inhibitor = blocks human hexokinase HKDC1 activity. recombinant HKDC1, G6PDH/diaphorase resazurin coupled fluorescence. inhibition, % at 20 µM. actives 0.16% (n = 340,000);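 active = inhibition above about 35% when tested at 20 µM, limit read from the data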;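 note: plate controls were DMSO wells with enzyme for no effect and DMSO wells lacking enzyme for full effect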
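Assay system: in-house recombinant HK5 (HKDC1) enzyme. Input: HKDC1 at 5 µg/mL. Medium: Tris pH 8.0 buffer with MgCl2, Tween-20, BSA, BME. Dosing: single 20 µM dose. Schedule: 90 min reaction incubation at room temperature, dark. Signal: resazurin-to-resorufin fluorescence via G6PDH and diaphorase coupling, 525/613 nm. Controls: DMSO-enzyme wells negative, buffer-substituted wells positive.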
STEP inh = inhibitors of human striatal-enriched phosphatase STEP. actives 0.25% (n = 360,000). AID 588621. P54829. recombinant STEP, OMFP fluorogenic substrate, fluorescence. inhibition, % at 20 µM;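 active = inhibition at 20 µM, scaled per plate between control wells, above about 37%, limit read from the data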;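 note: 0% = DMSO with enzyme and substrate and 100% = substrate only without enzyme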
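Test system: STEP tyrosine phosphatase / Reagent: OMFP at 25 µM / Doses: 20 µM, 1% DMSO / Read-out: percent inhibition scaled to no-enzyme and uninhibited-enzyme controls, plate-pattern corrected / Detection: FITC-channel fluorescence of OMFP product / Medium: Bis-Tris buffer pH 6.0, 2.5 mM DTT, 0.005% Tween 20 / Schedule: 20 min at room temperature, dark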
DNMT1 block = DNMT1 (human) enzyme inhibition; AID 588458; P26358; actives 0.83% (n = 360,000); DNMT1 molecular beacon, Hinp1I cleavage, fluorescence; inhibition (reported as % activation of signal), % at 10 µM; in the data active = inhibition above about 50%
DNMT1 confirm = DNMT1 inhibition confirmation, single concentration. shares compounds with DNMT1 block. DNMT1 molecular beacon HinP1I cleavage, fluorescence. inhibition, % at 10 µM. actives 8% (n = 2,300);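 active = average inhibition of at least 30% in the single-concentration confirmation test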
DNMT1 interf = shows spectral interference in the DNMT1 beacon assay; DNMT1 molecular beacon spectral interference counterscreen, fluorescence 485/520; activation (fluorescence interference), % at 10 µM; actives 1% (n = 2,300); shares compounds with DNMT1 block;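 active = activation of at least 30% at 10 µM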;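 note: DNMT1 catalytic domain with a HinP1I cleavage step and a FAM/dabcyl DNA beacon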
Numbers without * were called inactive. Rows were chosen to be rich in hits. Some 1.8% of all compounds tested hit in one or more screens of this group.

Results for CCOC(=O)c1cn(-c2nc(-c3ccc(Cl)c(Cl)c3)cs2)c2c(F)c(N3CCOCC3)c(F)cc2c1=O ?
LMPTP block: 6; Scp-1 inhibitor: 22; SUMO1 PPI mod: 0; HKDC1 inhibitor: 3; STEP inh: 6; DNMT1 block: 58*; DNMT1 confirm: 0; DNMT1 interf: -3

What do the screens show for `CC1(C)CC(=O)C=C(C#CC2(O)CCCCC2)C1`?
LMPTP block: -1; SUMO1 PPI mod: -3; STEP inh: 4; DNMT1 block: 8

Results for C=CCn1c(SCC(=O)NNC(=O)Nc2ccc(C)cc2)nnc1-c1ccccc1 ?
LMPTP block: -2; Scp-1 inhibitor: -11; SUMO1 PPI mod: 2; HKDC1 inhibitor: -3; STEP inh: 1; DNMT1 block: 0

Results for COc1ccccc1CNC(=O)/C=C/c1ccc(Br)o1 ?
LMPTP block: 46; Scp-1 inhibitor: -1; SUMO1 PPI mod: 72*; HKDC1 inhibitor: 1; STEP inh: 5; DNMT1 block: 91*; DNMT1 confirm: 5; DNMT1 interf: -1

What do the screens show for `CC1(C)NC(=O)N(CCC(=O)Nc2ccc(C(C)(C)C)cc2)C1=O`?
LMPTP block: -1; SUMO1 PPI mod: -1; STEP inh: 3; DNMT1 block: 0

How did O=C(Cc1ccccc1)Nc1ccc(N2CCOCC2)cc1 do in these assays?
LMPTP block: -1; Scp-1 inhibitor: 2; SUMO1 PPI mod: -1; HKDC1 inhibitor: 4; STEP inh: -3; DNMT1 block: -4

Results for COc1ccc(-c2nc3ccc(C)cn3c2CC(C)(C)C)cc1OC ?
LMPTP block: 1; SUMO1 PPI mod: 2; STEP inh: 0; DNMT1 block: 12

What do the screens show for `Cc1cc(C)cc(-n2c3nc4ccccc4nc3c3c(=O)n(Cc4ccco4)cnc32)c1`?
LMPTP block: 56*; Scp-1 inhibitor: 5; SUMO1 PPI mod: 0; HKDC1 inhibitor: -1; STEP inh: 2; DNMT1 block: 98*; DNMT1 confirm: 0; DNMT1 interf: -4

Results for Cc1ccc(-n2cccc2/C=C2/C(=N)N3C(=NC2=O)SN=C3S(C)(=O)=O)cc1 ?
LMPTP block: 10; Scp-1 inhibitor: 31; SUMO1 PPI mod: -6; HKDC1 inhibitor: 3; STEP inh: 4; DNMT1 block: 76*; DNMT1 confirm: 19; DNMT1 interf: 2

How did Cc1ccc([N+](=O)[O-])cc1-c1ccc(/C=C(\C#N)c2[nH]nc(N)c2C#N)o1 do in these assays?
LMPTP block: 71*; Scp-1 inhibitor: 36; SUMO1 PPI mod: 58*; HKDC1 inhibitor: 21; STEP inh: 37; DNMT1 block: 84*; DNMT1 confirm: 6; DNMT1 interf: -6

What do the screens show for `O=C(Nc1cc(Cl)ccc1N1CCOCC1)c1ccncc1`?
LMPTP block: -1; Scp-1 inhibitor: 6; SUMO1 PPI mod: 2; HKDC1 inhibitor: -8; STEP inh: -1; DNMT1 block: 80*; DNMT1 confirm: 8; DNMT1 interf: 9

How did CC(C)NC1CCC(Nc2ccnc3cc(Cl)ccc23)CC1 (centres undefined) do in these assays?
LMPTP block: 6; Scp-1 inhibitor: -2; SUMO1 PPI mod: 4; HKDC1 inhibitor: -6; STEP inh: 0; DNMT1 block: 35

Results for O=C(NC(NC1CCS(=O)(=O)C1)C(=O)c1cccs1)c1ccccc1 (centres undefined) ?
Scp-1 inhibitor: 0; HKDC1 inhibitor: -5
